ChEMBL document CHEMBL1134408, “Antitumor agents. 207. Design, synthesis, and biological testing of 4beta-anilino-2-fluoro-4'-demethylpodophyllotoxin analogues as cytotoxic and antiviral agents” (2001)
≈ marks a conversion by molar mass, not a printed value.

How the values were obtained:
A549 [1] = assay: % inhibition against A549 cells (lung cancer) at 0.04 ug/mL; type: functional; details: Homo sapiens
A549 [2] = assay: % inhibition against A549 cells (lung cancer) at 0.4 ug/mL; type: functional; details: Homo sapiens
A549 [3] = assay: % inhibition against A549 cells (lung cancer) at 4 ug/mL; type: functional; details: Homo sapiens
CAKI-1 [4] = assay: % inhibition against CAKI-1 cells(renal carcinoma) at 0.04 ug/mL.; type: functional; details: Homo sapiens
CAKI-1 [5] = assay: % inhibition against CAKI-1 cells(renal carcinoma) at 0.4 ug/mL.; type: functional; details: Homo sapiens
CAKI-1 [6] = assay: % inhibition against CAKI-1 cells(renal carcinoma) at 4 ug/mL.; type: functional; details: Homo sapiens
Human betaherpesvirus 5 = assay: Inhibitory activity against human cytomegalovirus (HCMV); type: functional; details: for IC50: read-out: ID50 (the source's name)
Procedure, shortened: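 Confluent HEL fibroblasts infected with Towne strain CMV at 1–2 PFU/cell, with or without a drug dilution series. Antiviral effect read either as extracellular virus yield (day-6 supernatant titred by plaque assay on HEL, counted at 2 weeks) or as viral DNA by 32P-CMV-probe dot hybridization with scintillation counting of dots.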

HEL = assay: Inhibitory activity against HEL cells; type: functional; details: Homo sapiens, read-out: ED50 (the source's name)
Procedure, shortened: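 Human embryonic lung fibroblasts in MEM/10% FBS, 6% CO2, seeded at 50 000 cells/mL with a drug dilution series. Exposure 15 days; viability and cell counts by trypan blue. ED50 (50% growth reduction versus untreated cells) interpolated from dose–response data.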

[7] = % inhibition against KB cells (nasopharyngeal carcinoma) at 0.04 ug/mL; type: functional; details: Homo sapiens
[8] = % inhibition against KB cells (nasopharyngeal carcinoma) at 0.4 ug/mL; type: functional; details: Homo sapiens
[9] = % inhibition against KB cells (nasopharyngeal carcinoma) at 4 ug/mL; type: functional; details: Homo sapiens
MCF7 [10] = assay: % inhibition against MCF-7 cells (breast cancer) at 0.04 ug/mL; type: functional; details: Homo sapiens
MCF7 [11] = assay: % inhibition against MCF-7 cells (breast cancer) at 0.4 ug/mL; type: functional; details: Homo sapiens
MCF7 [12] = assay: % inhibition against MCF-7 cells (breast cancer) at 4 ug/mL; type: functional; details: Homo sapiens
[13] = Selectivity index (ED50/ID50) value of the compound; type: functional
Procedure, shortened: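 Ratio of ED50 for growing HEL cells (15-day trypan blue count) to ID50 against Towne strain CMV in HEL fibroblasts.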

A549 [14] = assay: GI values against A549 cells (lung cancer); type: functional; details: Homo sapiens
CAKI-1 [15] = assay: GI values against CAKI-1 cells(renal carcinoma); type: functional; details: Homo sapiens
[16] = GI values against KB cells (nasopharyngeal carcinoma); type: functional; details: Homo sapiens
Human alphaherpesvirus 1 [17] = assay: Minimum inhibitory concentration against herpesvirus simplex 1; type: functional
Procedure, shortened: (§1)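 Plaque elimination in pre-formed confluent Vero monolayers, HSV-1 strain KOS or HSV-2 strain 186, ~100 PFU inoculum for 30 min. Overlay medium had 0.5% calf serum, 1% carboxymethylcellulose and drug dilutions. Crystal violet fix/stain at 2 days; macroscopic plaques scored. ED100 = dilution fully eliminating plaques without monolayer toxicity. MIC = lowest dilution reducing plaque size/number. Repeated at least twice.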

Human alphaherpesvirus 2 [18] = assay: Minimum inhibitory concentration against herpesvirus simplex 2; type: functional; procedure, shortened: as §1
Human alphaherpesvirus 1 [19] = assay: Effective dose required to inhibit 100% against herpesvirus simplex 1; type: functional; procedure, shortened: as §1
Human alphaherpesvirus 2 [20] = assay: Effective dose required to inhibit 100% against herpesvirus simplex 2; type: functional; procedure, shortened: as §1
Vero [21] = assay: Effective dose required to inhibit 25% of cell growth (Herpesvirus activity); type: functional, Chlorocebus sabaeus
Procedure, shortened: (§2)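 Cells seeded at 50 000 cells/mL with a drug dilution series, exposed 2 days; cell number by sulforhodamine B staining. ED25 interpolated from dose–response as the concentration cutting absorbency by 25%. MIC = lowest dilution giving detectable growth inhibition. Triplicate wells; absorbency within 5%, ED25 within 30% across independent tests.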

Vero [22] = assay: Minimum inhibitory concentration for cell growth inhibition (Herpesvirus activity); type: functional; details: Chlorocebus sabaeus; procedure, shortened: as §2
Homo sapiens = species: Homo sapiens; assay: Cytotoxicity against HEL cells

Compound | inhibition at 0.04 µg/mL (A549 [1]) [%] | inhibition at 0.4 µg/mL (A549 [2]) [%] | inhibition at 4 µg/mL (A549 [3]) [%] | inhibition at 0.04 µg/mL (CAKI-1 [4]) [%] | inhibition at 0.4 µg/mL (CAKI-1 [5]) [%] | inhibition at 4 µg/mL (CAKI-1 [6]) [%] | ID90 (Human betaherpesvirus 5) [nM] | IC50 (Human betaherpesvirus 5) [nM] | EC50 (HEL) [nM] | inhibition at 0.04 µg/mL [7] [%] | inhibition at 0.4 µg/mL [8] [%] | inhibition at 4 µg/mL [9] [%] | inhibition at 0.04 µg/mL (MCF7 [10]) [%] | inhibition at 0.4 µg/mL (MCF7 [11]) [%] | inhibition at 4 µg/mL (MCF7 [12]) [%] | SI [13] | GI50 (A549 [14]) [nM] | GI50 (CAKI-1 [15]) [nM] | GI50 [16] [nM] | also measured
COc1cc([C@@H]2c3cc4c(cc3[C@@H](Nc3ccc(N)cc3)[C@H]3COC(=O)[C@]23F)OCO4)cc(OC)c1O | 0 | 7.7 | 51 | 0 | 2.5 | 38 | 5020 | 2540 | 7500 | 0 | 7.5 | 61.5 | 0 | 5.8 | 48.1 | 3 | 3980 | > 10000 | 3980 | 
COc1cc([C@@H]2c3cc4c(cc3[C@@H](Nc3ccc(C#N)cc3)[C@H]3COC(=O)[C@]23F)OCO4)cc(OC)c1O | 11.1 | 11.9 | 52.5 | 7.9 | 9.5 | 28.4 | 4290 | 760 | 8430 | 5 | 4.2 | 30.5 | 7.7 | 8.2 | 45.8 | 11.1 |  |  |  | 
COc1cc([C@@H]2c3cc4c(cc3[C@@H](Nc3ccc5c(c3)OCCC5=O)[C@H]3COC(=O)[C@H]23)OCO4)cc(OC)c1O |  |  |  |  |  |  |  |  |  |  |  |  |  |  |  |  | 100 | 126 | 631 | 
COc1cc([C@@H]2c3cc4c(cc3[C@@H](Nc3ccc(F)cc3)[C@H]3COC(=O)[C@H]23)OCO4)cc(OC)c1O |  |  |  |  |  |  |  | 650 |  |  |  |  |  |  |  |  | 251 | 316 | 251 | 
COc1cc([C@@H]2c3cc4c(cc3[C@@H](Nc3ccc([N+](=O)[O-])cc3)[C@H]3COC(=O)[C@]23F)OCO4)cc(OC)c1O | 0 | 6.5 | 51.8 | 0.8 | 2.6 | 21.9 | 4600 | 1450 | 6090 | 0 | 3.8 | 41.6 | 0.9 | 7.3 | 42.1 | 4.2 | 3980 | > 10000 | > 10000 | 
COc1cc([C@@H]2c3cc4c(cc3[C@H](O[Si](C)(C)C(C)(C)C)[C@H]3COC(=O)[C@H]23)OCO4)cc(OC)c1OC |  |  |  |  |  |  |  |  |  |  |  |  |  |  |  |  |  |  |  | MIC (Human alphaherpesvirus 1 [17]): 1 µM (≈ 0.529 µg/mL); MIC (Human alphaherpesvirus 2 [18]): 0.1 µM (≈ 0.0529 µg/mL); ED100 (Human alphaherpesvirus 1 [19]): 10 µM; ED100 (Human alphaherpesvirus 2 [20]): 1000 nM; ED25 (Vero [21]): 6000 nM; MIC (Vero [22]): 3 µM (≈ 1.59 µg/mL)
COc1cc([C@@H]2c3cc4c(cc3[C@H](O)[C@H]3COC(=O)[C@]23F)OCO4)cc(OC)c1OC | 59.4 | 69.6 | 73.1 | 18.1 | 39.7 | 40.5 | >5000 | > 5000 |  | 53.3 | 72 | 87.4 | 34.2 | 48 | 51 |  | 3980 | > 10000 | 31.6 | MIC (Human alphaherpesvirus 1 [17]): 1 µM (≈ 0.432 µg/mL); MIC (Human alphaherpesvirus 2 [18]): 0.1 µM (≈ 0.0432 µg/mL); ED100 (Human alphaherpesvirus 1 [19]): 10 µM; ED100 (Human alphaherpesvirus 2 [20]): 1000 nM; ED25 (Vero [21]): 1000 nM; MIC (Vero [22]): 0.8 µM (≈ 0.346 µg/mL)
COc1cc([C@@H]2c3cc4c(cc3[C@@H](O)[C@H]3COC(=O)[C@]23F)OCO4)cc(OC)c1O | 0 | 34.3 | 78.1 | 0 | 10.6 | 39 | >5000 | > 5000 | 8200 | 0 | 25.6 | 64 | 0 | 21.8 | 53.8 | < 1.6 |  |  |  | 
COc1cc([C@@H]2c3cc4c(cc3[C@@H](Nc3ccc([N+](=O)[O-])cc3)[C@H]3COC(=O)[C@H]23)OCO4)cc(OC)c1O |  |  |  |  |  |  |  | 350 |  |  |  |  |  |  |  |  | 158 | 158 | 501 | 
COc1cc([C@@H]2c3cc4c(cc3[C@@H](O[C@@H]3O[C@@H]5CO[C@@H](C)O[C@H]5[C@H](O)[C@H]3O)[C@H]3COC(=O)[C@H]23)OCO4)cc(OC)c1O [ETOPOSIDE] |  |  |  |  |  |  |  | 1030 |  |  |  |  |  |  |  | 8.4 | 6310 | 6310 | 200 | ED50 (Homo sapiens): 8640 nM
COc1cc([C@@H]2c3cc4c(cc3[C@H](O)[C@H]3COC(=O)[C@H]23)OCO4)cc(OC)c1OC [PODOFILOX] |  |  |  |  |  |  |  | < 100 |  |  |  |  |  |  |  |  | 7.94 | 100 |  | MIC (Human alphaherpesvirus 1 [17]): 0.01 µM (≈ 0.00414 µg/mL); MIC (Human alphaherpesvirus 2 [18]): 0.01 µM (≈ 0.00414 µg/mL); ED100 (Human alphaherpesvirus 1 [19]): 0.05 µM; ED100 (Human alphaherpesvirus 2 [20]): 100 nM; ED25 (Vero [21]): 20 nM; MIC (Vero [22]): 0.008 µM (≈ 0.00332 µg/mL)
COc1cc([C@@H]2c3cc4c(cc3[C@@H](Nc3ccc(F)cc3)[C@H]3COC(=O)[C@]23F)OCO4)cc(OC)c1O | 16.1 | 26.2 | 61.4 | 10.3 | 15.3 | 44.3 | 4470 | 970 | 6100 | 7.5 | 10.1 | 70.9 | 13.2 | 20 | 61.2 | 6.2 | 2000 | > 10000 | 2000 | 
COc1cc([C@@H]2c3cc4c(cc3[C@@H](Nc3ccc(N)cc3)[C@H]3COC(=O)[C@H]23)OCO4)cc(OC)c1O |  |  |  |  |  |  |  | 1250 |  |  |  |  |  |  |  |  | 316 | 316 | 794 | 
COc1cc([C@@H]2c3cc4c(cc3[C@H](O[Si](C)(C)C(C)(C)C)[C@H]3COC(=O)[C@]23F)OCO4)cc(OC)c1OC |  |  |  |  |  |  |  |  |  |  |  |  |  |  |  |  |  |  |  | ED25 (Vero [21]): 25000 nM; MIC (Vero [22]): 6 µM (≈ 3.28 µg/mL)
COc1cc([C@@H]2c3cc4c(cc3[C@@H](Nc3ccc(C#N)cc3)[C@H]3COC(=O)[C@H]23)OCO4)cc(OC)c1O |  |  |  |  |  |  |  | 620 |  |  |  |  |  |  |  |  |  |  |  | 
